The text below walks through data of PubChem BioAssay AID504531 (The Scripps Research Institute Molecular Screening Center, 2011).

For assay [1], the target named is Platelet-activating factor acetylhydrolase 2, cytoplasmic (Mus musculus) (UniProt Q8VDG7). The assay can be described thus: in situ PAFAH2 versus pPAFAH selectivity – fluorescence, gel-based ABPP, murine mast cells, selectivity assay for PAFAH2 inhibitor project, late-stage follow-up (AID 504531). Particulars: gel-based ABPP FP-Rh, PAFAH2, at 0.01 µM, stronger effect = higher value. In short, it runs like this: (§1)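 technique = SDS-PAGE with in-gel fluorescence scanning, band integrated optical density | system = murine mast cells treated in situ, then soluble lysate fraction | timing = cells 4 h 37 °C, probe 30 min 25 °C | compound dosing = one dose, 10 nM | medium = FCS-supplemented medium | benchmarks = high control DMSO-only treated cells, low control blank-gel background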

Assay [2] has as its target Platelet-activating factor acetylhydrolase (Mus musculus) (UniProt Q60963). The assay is described as above. Particulars: gel-based ABPP FP-Rh, pPAFAH, at 0.01 µM, stronger effect = higher value. In short, it runs like this:
as §1

As usually defined, the inhibition is how much of the control response was suppressed.

Sequence of Platelet-activating factor acetylhydrolase (Mus musculus) (Q60963 whole entry, looked up): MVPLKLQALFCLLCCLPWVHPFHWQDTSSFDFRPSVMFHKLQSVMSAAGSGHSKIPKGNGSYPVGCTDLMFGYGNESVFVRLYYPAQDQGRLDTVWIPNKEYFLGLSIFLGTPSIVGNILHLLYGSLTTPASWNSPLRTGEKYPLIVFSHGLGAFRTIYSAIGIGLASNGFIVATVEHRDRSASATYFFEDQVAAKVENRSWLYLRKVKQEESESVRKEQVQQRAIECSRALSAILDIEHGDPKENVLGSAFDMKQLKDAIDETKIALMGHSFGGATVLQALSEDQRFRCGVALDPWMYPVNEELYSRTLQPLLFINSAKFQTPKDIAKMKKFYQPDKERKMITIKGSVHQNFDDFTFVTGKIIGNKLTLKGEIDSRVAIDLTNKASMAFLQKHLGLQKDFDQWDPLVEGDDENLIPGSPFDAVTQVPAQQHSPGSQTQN
Sequence of Platelet-activating factor acetylhydrolase 2, cytoplasmic (Mus musculus) (Q8VDG7 whole entry, looked up): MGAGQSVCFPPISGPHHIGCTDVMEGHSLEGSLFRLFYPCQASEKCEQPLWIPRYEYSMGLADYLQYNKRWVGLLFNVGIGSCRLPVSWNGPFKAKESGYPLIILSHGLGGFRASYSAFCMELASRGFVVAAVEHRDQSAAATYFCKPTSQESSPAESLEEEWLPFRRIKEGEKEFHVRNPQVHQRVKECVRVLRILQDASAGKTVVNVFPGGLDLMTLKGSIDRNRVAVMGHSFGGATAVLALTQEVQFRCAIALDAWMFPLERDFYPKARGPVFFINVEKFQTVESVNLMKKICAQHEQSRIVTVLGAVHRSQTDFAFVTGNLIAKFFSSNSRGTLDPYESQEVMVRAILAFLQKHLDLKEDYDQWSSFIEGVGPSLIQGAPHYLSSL

Regarding `O=C(N1CCCC1)n1ncc(-c2ccc(-c3ccccc3)cc2)n1`, the inhibition in assay [1] was found to be 100%; in assay [2], 0%.
